Data published in the EternaBench riboswitch data.

Test system: MS2 coat protein
Experiment: apparent Kd, MS2 coat protein; higher = weaker binding; RNA-MaP array
Outline: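 With or without input ligand, designed RNAs transcribed on an Illumina sequencing chip from sequenced DNA templates were incubated at room temperature with fluorescently labeled MS2 coat protein at 1.5 nM to 3 μM. The buffer was Tris-HCl pH 7.5 with KCl, MgCl2, BSA, DTT, tRNA and Tween20, and incubation ran 0.8–1.5 h at the lowest and 10–20 min at the highest concentrations. Apparent Kd is reported as the median of fits to binding curves from individual clusters. Designs measured on fewer than 10 clusters are not included.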

[1] = designed as: ON switch for flavin mononucleotide, no ligand
[2] = ligand present: flavin mononucleotide, designed as: ON switch for flavin mononucleotide
[3] = designed as: OFF switch for flavin mononucleotide, no ligand
[4] = ligand present: flavin mononucleotide, designed as: OFF switch for flavin mononucleotide

Sequence	apparent Kd [3] [nM]	apparent Kd [4] [nM]	other results
CUUCGGCCCAGGGAGAUGACCACAUGAGGAUCACCCAUGUACAGAAGGAGUAUCGGUAGGCCAUACUAGGAUAUGUGAAUAGAC			apparent Kd [1]: 25.8 nM; apparent Kd [2]: 31.4 nM
GAAAAUACAUGAGGAUCACCCAUGUGGUGGCGUCAGAUUGGUUAGGAUAUCUUGGCGGGAUACUGAGAGAAGGAACUUUGAAGG	181	136	
GAAGAGAGGAUACCGUUUGUAUACAACGAUACCAGUGGUAUGUAUCACCCUUGGCAGCGUGAGACAUGAGGAUCACCCAUGUGGC			apparent Kd (designed as: OFF switch for theophylline, no ligand): 21.2 nM; apparent Kd (ligand present: theophylline, designed as: OFF switch for theophylline): 21.6 nM
GAAUCUACAAACGAUACCAGAUCCGGCUGCCACAUGAGGAUCACCCAUGUCUAGCGACUCAUCCCUUGGCAGCGUGUGCAUCCCG			apparent Kd (designed as: ON switch for theophylline, no ligand): 508 nM; apparent Kd (ligand present: theophylline, designed as: ON switch for theophylline): 781 nM
GAAUGGAAACUAGGAUAUCGGCAGGAGCGGGAGCGAGAAGGAGUUUACUCGGUAUACAUGAGGAUCACCCAUGUGGGUGUGCUG	294	252	
GAAUGGAAAGGAUAUCGCUGUUCUGACAUGAGGAUCACCCAUGUACGUGUUAGCUUGUUUCGAGAAGGUUCCACUC	15.6	21.8	
GACAGCAUCCGAGGAUAUAUGUACGUAAUCAAACCACAUGAGGAUCACCCAUGUCCUCUAGGUUCAUAGAAGGCGGUUUAGCGU	455	750	
GACAGCGAAGGAUAUACAUGAGGAUCACCCAUGUCUCACUAACGUAGCCGCGGGUAAUGUAGAAGGUCGCGAUG	191	65.4	
GACCUCCUGCGAGCACAUGAGGAUCACCCAUGUAAGGACCUGAGAAGGCACCGUUAAGAUUGGAGUGAGGAUAUCAGGAUAUAG	23.5	19.7	
GACGUCGCCUUAGGAUAUGCCCAUUACAUGAGGAUCACCCAUGUUUCUUAAAGAGGAUCCGCAUGGCAGAAGGAAGGUCUCCAC	25.4	59.4	
GACUGGAGGAGAGGAUAUGCAAAGACUCUAUUCGCAGAAGGCUCGUGCGGUCAACAUGAGGAUCACCCAUGUCUGGCGACAUGC	6.26	8.62	
GAGACAGGGCAGAAGGUUCUAAACGGCUAAAUGAAAGGAUAUGCAAACAUUGACAUGAGGAUCACCCAUGUGUUAAAAGCUACG	12.1	9.88	
GAGCUAUCAGGAUAUACAUGAGGAUCACCCAUGUUUUUUGGAAUCAAGAGGAAUCAAUGUAGAAGGGAUCUCGA	21.8	28.2	
GAGGCACGGUCGGCCGCCACUACAGCAGUGGUCCGCCAAGCGAGGUACAUGAGGAUCACCCAUGUUAGGACCGGGACCUGUUUUU			apparent Kd (designed as: OFF switch for tryptophan, no ligand): 24.6 nM; apparent Kd (ligand present: tryptophan, designed as: OFF switch for tryptophan): 73.7 nM
GAGUACAGGGAGAAGGUGUAUUAAUACGCACGGCUGGUCACAUGAGGAUCACCCAUGUCGCAUAACAAGGAUAUCCGACUAAUC	139	213	
GAUUUACAUGAGGAUCACCCAUGUGAGGAUAUGCCGUACAUCGCGCUCUGAGCUAGUUGCAGAAGGCACAUGAU	18.9	18.3	
GCAAAAGCGCUCUAGAGACAUGAGGAUCACCCAUGUGUGGGUAGAAGGUCCUACGUACCAUUAAGGAAGGAUAUACACAUAUAU			apparent Kd [1]: 1090 nM; apparent Kd [2]: 540 nM
GCAUAACAUGAGGAUCACCCAUGUGAGGAUAUUCCCUCCGGCAAUUGCUCCCAAGAGGGAAGAAGGCACAGUGG	146	66.1	
GCAUUCGGAUUAGGAUAUCUACAUCAUUCGUUUGGGAUAGAGCUACAUGAGGAUCACCCAUGUGUAGAGAAGGAAUAUGAACAC			apparent Kd [1]: 79 nM; apparent Kd [2]: 83.9 nM
GCCAUGUAAGGAUAUCUUAACUUGCAUCACGCGCGGAAUGGAGAGAAGGUACAUGAGGAUCACCCAUGUGAAAA	19.8	28	
GCGCCAAGUAAGAAGGGCUCAAAGGAAAACCUAGACUUCACUACAUGAGGAUCACCCAUGUCUCAGCAGGAUAUUAUCGGUCAA			apparent Kd [1]: 22.2 nM; apparent Kd [2]: 17.9 nM
GCGGACGAUGAGAAGGUAGUAAGGUAGGACAUGAGGAUCACCCAUGUAUGAACUAUCCCAACAACUAAGGAUAUCAGCAACCCU	7.34	5.77	
GCGGGAGAUCAGAAGGCUAUAACGUUUCACAUGAGGAUCACCCAUGUGGGCUCCUAGGGAUGGAUAGAGGAUAUGACCGAAUAU	12.9	13.3	
GCUACCACCGCAGGAUAUAAUCGGACACUCGUAGCGUUGCGAACAUGAGGAUCACCCAUGUCUAUUUAGAAGGGCGCAUGGGAU			apparent Kd [1]: 78.8 nM; apparent Kd [2]: 42.6 nM
GCUAGUAGAGAGAAGGAGCUUGAAUAUUUAGCGCUAGGAUAUCUUCGGUAGCCGUAGAGCAUACAUGAGGAUCACCCAUGUCCG			apparent Kd [1]: 52.7 nM; apparent Kd [2]: 27.8 nM
GCUGCACAUGAGGAUCACCCAUGUACCCUACUGAGAGGAUAUGUGAUCCGUUAGCAAUCCACAGAAGGCUCGGUUC			apparent Kd [1]: 51.2 nM; apparent Kd [2]: 10.5 nM
GCUGGACAUGAGGAUCACCCAUGUGAGGAUAUGAGAAGUAUCAUGCACCCGAUCCAUCUCAGAAGGCACAGGUG	71.5	258	
